# An excerpt weighted towards active compounds, which were near 1.5% of everything screened.
# CCR6 antag: blocks CCL20-driven beta-arrestin recruitment at human CCR6; P51684; CHO-K1 CCR6 PathHunter beta-arrestin, luminescence, CCL20-stimulated; inhibition, % at 20 µM; 0.49% of 340,000 active; AID 493098;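 active = compounds whose inhibition of the agonist-driven luminescence signal at 20 µM reaches about 50%, limit read from the data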;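 also: cells stimulated with CCL20 at 14 nM final; plate controls were DMSO with CCL20 for no effect and DMSO without agonist for full effect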
# APJ ag: activates the human apelin receptor APJ | P35414 | CHO-K1 APJ PathHunter beta-arrestin, luminescence; 0% DMSO wells, 100% apelin | activation, % at 20 µM | 0.11% of 330,000 active | AID 2520;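 active = activation more than six SD over the plate average, tested at 20 µM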;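 also: 0% = DMSO alone and 100% = apelin-13 at 10 nM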
# Target sequence (P35414 whole entry, looked up): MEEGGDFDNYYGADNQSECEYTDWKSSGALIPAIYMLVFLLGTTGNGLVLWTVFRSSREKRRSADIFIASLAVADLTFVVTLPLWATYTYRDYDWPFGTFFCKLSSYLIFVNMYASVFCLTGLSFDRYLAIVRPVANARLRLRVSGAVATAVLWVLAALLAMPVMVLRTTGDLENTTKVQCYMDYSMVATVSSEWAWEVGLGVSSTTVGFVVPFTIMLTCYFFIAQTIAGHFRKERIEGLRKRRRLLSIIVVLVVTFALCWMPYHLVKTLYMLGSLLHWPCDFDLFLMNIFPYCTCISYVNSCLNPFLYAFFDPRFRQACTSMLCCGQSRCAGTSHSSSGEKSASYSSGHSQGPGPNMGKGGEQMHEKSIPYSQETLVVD
#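 Test system: CHO-K1 APJ beta-arrestin complementation cell line | Compound: Single test compound dose, 20 µM final, 1% DMSO | Incubation: Compound 90 min 25 °C, reagent 1 h | Measured by: beta-gal luminescence | Read-out basis: APJ–arrestin association signal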
# EBI2 antag: EBI2 (human) antagonism; EBI2 beta-arrestin recruitment, luminescence, 7a,25-OHC stimulated; 0.81% of 360,000 active; AID 651636; inhibition, % at 5 µM; in the data active = inhibition above about 38%;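 also: enzyme fragment complementation signal reports receptor beta-arrestin coupling in cells; 0% = agonist plus DMSO wells and 100% = wells without agonist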
# CXCR6 inh: blocks human CXCR6 beta-arrestin recruitment; 0.36% of 360,000 active; inhibition, % at 20 µM; AID 602244; CHO-K1 PathHunter CXCR6 beta-arrestin, luminescence; O00574; in the data active = inhibition above about 34%, passing the limit was not always enough;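 also: antagonist mode with CXCL16 agonist at 10 nM final; 0% = 10 nM CXCL16 with DMSO and 100% = unstimulated wells without agonist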
# APJ antagonist: antagonists of human APJ apelin receptor | P35414 | CHO-K1 APJ beta-arrestin complementation, luminescence | inhibition, % at 20 µM | 0.32% of 330,000 active | AID 2521;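 active = inhibition above about 40% at 20 µM, limit read from the data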;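 also: cells challenged with 10 nM apelin-13 agonist together with compound; plate controls were apelin-13 plus DMSO wells for no effect and DMSO wells lacking apelin-13 for full effect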
# EBI2 antag conf: EBI2 (human) antagonism, single concentration confirmation; shares compounds with EBI2 antag; EBI2 beta-arrestin luminescence, 7a,25-OHC antagonism; inhibition, % at 5 µM; 29% of 2,400 active;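 active = inhibition of at least 50%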
# EBI2 ag: activates EBI2, counter-screen for EBI2 antagonists. shares compounds with EBI2 antag. EBI2-expressing cells, agonist mode, luminescence, 60 min; 0% vehicle, 100% 7α,25-dihydroxycholesterol control. activation, % at 5 µM. 2,400 tested, under 10 active;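 active = activation of at least 50%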
# bGal cs: counter-screen for EBI2 antagonists: E. coli beta-galactosidase inhibition; shares compounds with EBI2 antag; purified beta-galactosidase, luminescent Galacton Star, 15 min; inhibition, % at 5 µM; 1% of 2,400 active; AID 652176;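 active = replicate-average signal at least 3 plate SD below neutral wells, shown as high inhibition, flagging enzyme-inhibiting false positives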;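 also: 0% = DMSO wells with enzyme and 100% = wells lacking enzyme; higher means stronger loss of beta-gal luminescence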
# An asterisk follows results filed as active; x = not tested or not shown; ! = repeats disagree.
SMILES,CCR6 antag,APJ ag,EBI2 antag,CXCR6 inh,APJ antagonist,EBI2 antag conf,EBI2 ag,bGal cs
NC(=S)N/N=C/c1ccccc1,-6,-2,-2,-1,3,x,x,x
CCOc1ccc(S(=O)(=O)c2c(C(=O)c3ccccc3)cnc3cc4c(cc23)OCCO4)cc1,14,-1,52*,1,4,25,-1,-11
Nc1c(C(=O)CSc2n[nH]c(-c3ccccc3)n2)c(=O)[nH]c(=O)n1C1CC1,5,1,5,-2,20,x,x,x
COc1ccc(NC(=O)/C(C#N)=C/c2c(C)nn(-c3ccc(F)cc3)c2Cl)cc1Cl,19,3,60*,6,-18,43,1,5
O=C1C=C(c2ccc3ncccc3c2)C[C@@H](c2ccc(Cl)cc2)C1,20,-6,87*,10,-1,75*,-1,-8
O=C1C=C(c2ccccc2)C(=O)N1Nc1ccccc1,x,11,3,31,8,x,x,x
CCCCN(Cc1ccco1)C(=O)Cn1ncc2c(=O)oc3ccc(C)cc3c21,12,0,86*,-5,-13,49,1,3
CCOC(=O)C(C(=O)Nc1ccccc1C)C1CCCCC1 (stereo unspecified),13,-3,7,8,-13,x,x,x
CC(=O)N(Cc1ccco1)c1nc(C(=O)Nc2ccc(Cl)cc2)c(C)s1,25,-1,61*,6,5,17,1,7
CCN(CC)c1ccc(S(=O)(=O)N2CCOCC2)cc1NC(=O)CSC(=S)N1CCCC1,9,-11,10,16,14,x,x,x
O=C(/C=C/c1ccccc1)N1CCN(CC(O)COc2ccccc2)CC1 (stereo unspecified),3,-5,82*,7,3,54*,-2,-10
O=C1[C@H](Cc2ccccc2)NCC=CC[C@H](c2ccco2)N1Cc1ccccc1,17,x,0,-2,x,x,x,x
O=C(/C=C\c1cccs1)N1CCN(Cc2ccc3c(c2)OCO3)CC1,-3,-1,75*,3,3,54*,0,4
O=C(CN(Cc1ccc(Br)cc1)S(=O)(=O)c1ccccc1)NCc1cccnc1,14,-2,-12,6,0,x,x,x
C[C@@H]1[C@@H](Sc2ccccc2)CC(=O)O[C@@H]1c1ccc(-c2ccccc2)cc1,0,7,10,-13,-14,x,x,x
Cc1ccc(OCCn2c(=S)[nH]c3ccccc32)c(C(C)C)c1,-33,3,36,-2,-14,x,x,x
CCCCC(CC)CO (stereo unspecified),-9,-4,-3,-2,10,x,x,x
CCN1CCN(C(c2ccccc2)c2nnnn2Cc2ccc(OC)cc2)CC1 (stereo unspecified),3,-1,2,0,6,x,x,x
COc1ccc2nc3n(c(=O)c2c1)-c1cc2ccccc2cc1C(=O)NC3Cc1ccccc1 (stereo unspecified),x,x,41*,5,x,33,-2,-7
CCCC(C)NC(=O)COc1ccc(Sc2ccc(OCC(=O)NC(C)CCC)cc2)cc1 (stereo unspecified),21,3,43*,4,-7,27,2,-2
Cc1ccc(Nc2ccc(C(=O)NC3CCCCC3)cn2)cc1,10,0,84*,-2,-13,58*,0,-11
CCC(C)(C)C1CCC2(CC1)NC(=O)N(CC(=O)N(C)Cc1ccc3c(c1)OCCO3)C2=O (stereo unspecified),2,-2,8,-8,-3,x,x,x
Cc1csc(NC(=O)CSc2nnc(Cn3c(=O)sc4ccccc43)n2-c2ccccc2)n1,13,-3,-3,-4,16,x,x,x
O=C(/C=C/c1ccc(F)cc1)N1CCCN(C(=O)/C=C/c2ccc(F)cc2)CC1,11,-2,85*,2,-19,73*,-2,-19
Cc1c(C(=O)N2CCN(C(=O)c3ccccc3)CC2)oc2ccc(F)cc12,10,-6,51*,-1,-6,9,0,-10
SMILES,CCR6 antag,APJ ag,EBI2 antag,CXCR6 inh,APJ antagonist,EBI2 antag conf,EBI2 ag,bGal cs
CCOC(=O)C1=C[C@@H](c2ccccc2)N(S(=O)(=O)c2ccc(C)cc2)[C@H]1c1ccc(OC)cc1,x,x,18,2,x,x,x,x
O=C(NCc1ccccc1)c1ccc(CN2CCC(Cc3ccccc3)CC2)cc1,8,-4,50*,5,1,19,0,0
Oc1ccc(C[C@H]2CNC(=S)N2CC2CCCN2C[C@H](Cc2ccc(O)cc2)N2C[C@H](Cc3ccccc3)N(CCc3ccccc3)C2=S)cc1 (stereo partly specified),11,x,42*,6,x,17,0,8
CSc1ccc(C2=CC(=O)C[C@H](c3ccc4c(c3)OCO4)C2)cc1,11,-4,41*,2,0,28,-1,-4
CN(Cc1ccccc1)C(CNS(=O)(=O)c1ccccc1)c1ccccc1 (stereo unspecified),x,x,7,6,x,x,x,x
COCCOC(=O)c1c(NC(=O)COC(=O)Cc2cccc(OC)c2)sc(C(N)=O)c1C,10,-10,44*,0,13,17,-2,-19
COC(=O)c1cc(=O)n(CCc2ccc(OC)c(OC)c2)c(=Nc2ccc(F)c(Cl)c2)s1,17,-2,63*,15,14,62*,-1,-8
Nc1ccccc1N=Cc1ccc(-c2cccc(Cl)c2)o1,11,9,42*,25,-8,33,-1,-8
CN1CCN(c2ccccc2NC(=O)c2ccc(Br)o2)CC1,0,-3,6,-8,-2,x,x,x
Cc1nc(CSc2ccc(Cl)cc2)cc(NCc2ccccc2)n1,11,-1,47*,-4,5,20,0,-1
Cc1ccc(CNC(=O)Cn2nnc(C(=O)Nc3cccc(C)c3C)c2N)cc1,15,-3,-5,-6,14,x,x,x
C#CCOc1ccc(/C=C2\SC(=S)N(Cc3cccnc3)C2=O)cc1,9,4,-11,9,10,x,x,x
Cc1ccc2nc(-c3cccnc3)cc(C(=O)Nc3ccccc3[N+](=O)[O-])c2c1,7,21,48*,1,-31,61*,1,5
O=C(NCCc1ccccc1)C1CCC(Cn2c(=O)c3ccccc3n(Cc3cccc(F)c3)c2=O)CC1 (stereo unspecified),6,-3,61*,9,10,29,-2,-9
